Laboratory results as given in ChEMBL document CHEMBL3992514, “Synthesis, biological characterisation and structure activity relationships of aromatic bisamidines active against Plasmodium falciparum” (Eur J Med Chem, 2017).

How the values were obtained:
HEK293 = test: Cytotoxicity against HEK293 cells assessed as decrease in cell viability after 24 hrs by Alamar blue assay; type: ADME, cell-based; settings: Homo sapiens, HEK293, 24 h
[1] = Selectivity index, ratio of IC50 for HEK293 cells to IC50 for drug-resistant Plasmodium falciparum Dd2 infected in erythrocytes; settings: human
Plasmodium falciparum [2] = test: Antiparasitic activity against drug-resistant Plasmodium falciparum Dd2 infected in erythrocytes assessed as growth inhibition after 48 hrs by [3H]-hypoxanthine incorporation assay; type: functional, cell-based
[3] = Selectivity index, ratio of IC50 for HEK293 cells to IC50 for drug-sensitive Plasmodium falciparum 3D7 infected in erythrocytes; settings: human
Plasmodium falciparum [4] = test: Antiparasitic activity against drug-sensitive Plasmodium falciparum 3D7 infected in erythrocytes assessed as growth inhibition after 48 hrs by SYBR green 1 dye-based flow cytometry; type: functional, cell-based; settings: 3D7, 48 h
[5] = Cytotoxicity against HEK293 cells assessed as cell viability at 50 uM after 24 hrs by Alamar blue assay relative to control; type: cell-based; settings: human, read-out: Activity
Outline: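 HEK293 cells kept in DMEM with 10% FCS and 5 mM glutamine at 37 °C, 5% CO2; seeded at 1.5 × 10^3 cells per well, compound added immediately at 50 µM. After 24 h AlamarBlue added, incubated a further 21 h; resorufin fluorescence read at Ex 560/Em 590 nm. Triplicates over three independent experiments.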

[6] = Half life in Sprague-Dawley albino rat at 1 mg/kg, po; type: ADME, organism-based; settings: in vivo
[7] = Cmax in Sprague-Dawley albino rat at 1 mg/kg, po; type: ADME, organism-based; set-up: dose 1 mg/kg, route oral; settings: in vivo
[8] = Oral bioavailability in Sprague-Dawley albino rat at 1 mg/kg; type: ADME, organism-based; settings: in vivo
[9] = Half life in Swiss Webster mouse at 30 mg/kg, po; type: ADME, organism-based; settings: in vivo
[10] = Oral bioavailability in Swiss Webster mouse at 30 mg/kg; type: ADME, organism-based; settings: in vivo
Giardia intestinalis = test: Antiparasitic activity against Giardia lamblia; type: functional; settings: Giardia duodenalis
Leishmania sp. = test: Antiparasitic activity against Leishmania spp.; type: functional
[11] = Cmax in Swiss Webster mouse at 30 mg/kg, po; type: ADME, organism-based; set-up: dose 30 mg/kg, route oral; settings: in vivo
Plasmodium vivax = test: Antimalarial activity against hypnozoite-stage Plasmodium vivax in infected patient assessed as cure rate at 100 mg, po bid administered for 5 days measured every 12 hrs up to day 7, and on day 10, 14, 21, and 28 by Giemsa staining-based assay relative to control; type: functional
Plasmodium falciparum [12] = test: Antimalarial activity against Plasmodium falciparum in infected patient assessed as cure rate at 100 mg, po bid administered for 5 days measured every 12 hrs up to day 7, and on day 10, 14, 21, and 28 by Giemsa staining-based assay relative to control; type: functional

Row | SMILES | IC50 (HEK293) | selectivity ratio [1] | IC50 (Plasmodium falciparum [2]) | selectivity ratio [3] | IC50 (Plasmodium falciparum [4]) | other results
1 | Cc1c(-c2ccc(C(=N)N)cc2)oc(-c2ccc(C(=N)N)cc2)c1C | 74 µM | 1230 | 0.06 µM | 2240 | 0.033 µM | –
2 | N=C(N)c1ccc(-c2cc(CC(=O)NCCN3CCCCC3)c(-c3ccc(C(=N)N)cc3)o2)cc1 | > 50 µM | – | > 10 µM | – | > 10 µM | –
3 | CCN(CC)CCN=C(Nc1ccc(C(=N)N)cc1)Nc1ccc(C(=N)N)cc1 | > 50 µM | – | > 10 µM | – | > 10 µM | –
4 | Cc1c(-c2ccc(C(=N)NO)cc2)oc(-c2ccc(C(=N)NO)cc2)c1C | > 50 µM | > 10 | 7.15 µM | – | > 1 µM | –
5 | CCCOCc1c(-c2ccc(C(=N)N)cc2)oc(-c2ccc(C(=N)N)cc2)c1Cl | – | – | 0.14 µM | – | 0.09 µM | viability at 24 h, 50 µM [5]: 1%
6 | N=C(N)c1ccc(-c2cc(CC(=O)N3CCN(CCO)CC3)c(-c3ccc(C(=N)N)cc3)o2)cc1 | > 50 µM | – | > 10 µM | – | > 10 µM | –
7 | COCc1c(-c2ccc(C(=N)N)cc2)oc(-c2ccc(C(=N)N)cc2)c1COC | > 50 µM | > 56 | 0.9 µM | > 48 | 1.04 µM | –
8 | CN(C)CCCCNC(=O)Cc1cc(-c2ccc(C(=N)N)cc2)oc1-c1ccc(C(=N)N)cc1 | > 50 µM | – | > 10 µM | – | > 10 µM | –
9 | Cc1c(-c2ccc(C(=N)NC(C)C)cc2)oc(-c2ccc(C(=N)NC(C)C)cc2)c1C | 309 µM | 3430 | 0.09 µM | 8130 | 0.038 µM | –
10 | CCOC(=O)Cc1cc(-c2ccc(C(=N)N)cc2)oc1-c1ccc(C(=N)N)cc1 | 232 µM | 270 | 0.86 µM | 1060 | 0.22 µM | –
11 | CN(C)C(=O)Cc1cc(-c2ccc(C(=N)N)cc2)oc1-c1ccc(C(=N)N)cc1 | > 50 µM | > 13 | 3.83 µM | > 8 | 5.76 µM | –
12 | CN(C)CCNC(=O)Cc1cc(-c2ccc(C(=N)N)cc2)oc1-c1ccc(C(=N)N)cc1 | > 50 µM | – | > 10 µM | – | > 10 µM | –
13 | N=C(N)c1ccc(-c2cc(CC(=O)NCCC(c3ccccc3)c3ccccc3)c(-c3ccc(C(=N)N)cc3)o2)cc1 | > 50 µM | > 34 | 1.47 µM | > 36 | 1.4 µM | –
14 | Cc1c(-c2ccc(C(=N)NCC(C)C)cc2)oc(-c2ccc(C(=N)NCC(C)C)cc2)c1C | 33.1 µM | 220 | 0.15 µM | 870 | 0.038 µM | –
15 | CCNC(=N)c1ccc(-c2oc(-c3ccc(C(=N)NCC)cc3)c(C)c2C)cc1 | 33.3 µM | 1110 | 0.03 µM | 1660 | 0.02 µM | –
16 | CC(C)OCc1c(-c2ccc(C(=N)N)cc2)oc(-c2ccc(C(=N)N)cc2)c1COC(C)C | > 50 µM | > 42 | 1.2 µM | > 46 | 1.08 µM | –
17 | CN1CCN(C(=O)Cc2cc(-c3ccc(C(=N)N)cc3)oc2-c2ccc(C(=N)N)cc2)CC1 | > 50 µM | – | > 10 µM | – | > 10 µM | –
18 | CSCCCNC(=O)Cc1cc(-c2ccc(C(=N)N)cc2)oc1-c1ccc(C(=N)N)cc1 | > 50 µM | > 10 | 5.43 µM | > 7 | 6.61 µM | –
19 | N=C(N)c1ccc(-c2cc(CC(=O)NCCCc3ccccc3)c(-c3ccc(C(=N)N)cc3)o2)cc1 | > 50 µM | > 30 | 1.67 µM | > 65 | 0.77 µM | –
20 | CN(C)CCCNC(=O)Cc1cc(-c2ccc(C(=N)N)cc2)oc1-c1ccc(C(=N)N)cc1 | > 50 µM | – | > 10 µM | – | > 10 µM | –
21 | CN(C)CCN=C(Nc1ccc(C(=N)N)cc1)Nc1ccc(C(=N)N)cc1 | > 50 µM | – | > 10 µM | – | > 10 µM | –
22 | N=C(N)c1ccc(NC(=O)Nc2ccc(C(=N)N)cc2)cc1 | 266 µM | – | 0.21 µM | 5780 | 0.046 µM | –
23 | N=C(N)c1ccc(-c2cc(CC(=O)N3CCN(c4ncccn4)CC3)c(-c3ccc(C(=N)N)cc3)o2)cc1 | > 50 µM | > 3 | 17.4 µM | > 7 | 7.54 µM | –

Row | SMILES | IC50 (HEK293) | selectivity ratio [1] | IC50 (Plasmodium falciparum [2]) | selectivity ratio [3] | IC50 (Plasmodium falciparum [4]) | other results
24 | N=C(N)c1ccc(-c2cc(CC(=O)N3CCN(C(=O)c4ccccc4)CC3)c(-c3ccc(C(=N)N)cc3)o2)cc1 | > 50 µM | – | > 10 µM | – | > 10 µM | –
25 | N=C(N)c1ccc(-c2cc(CC(=O)NCC3CCCCC3)c(-c3ccc(C(=N)N)cc3)o2)cc1 | > 50 µM | > 20 | 2.42 µM | – | – | –
26 | N=C(N)c1ccc(-c2cc(CC(=O)NCCN3CCOCC3)c(-c3ccc(C(=N)N)cc3)o2)cc1 | > 50 µM | – | > 10 µM | – | > 10 µM | –
27 | CSCCNC(=O)Cc1cc(-c2ccc(C(=N)N)cc2)oc1-c1ccc(C(=N)N)cc1 | > 50 µM | > 10 | 5.48 µM | > 8 | 6.09 µM | –
28 | N=C(N)c1ccc(NC(=NCCN2CCCCC2)Nc2ccc(C(=N)N)cc2)cc1 | > 50 µM | – | > 10 µM | – | > 10 µM | –
29 | COCc1c(-c2ccc(C(=N)N)cc2)oc(-c2ccc(C(=N)N)cc2)c1Cl | 209 µM | 2320 | 0.09 µM | 1310 | 0.16 µM | –
30 | CONC(=N)c1ccc(-c2oc(-c3ccc(C(=N)NOC)cc3)c(C)c2C)cc1 | > 50 µM | > 5 | 10.6 µM | – | > 1 µM | –
31 | N=C(N)c1ccc(-c2cc(CC(=O)N3CCCCC3)c(-c3ccc(C(=N)N)cc3)o2)cc1 | > 50 µM | – | – | > 9 | 5.13 µM | –
32 | CCOCc1c(-c2ccc(C(=N)N)cc2)oc(-c2ccc(C(=N)N)cc2)c1COCC | > 50 µM | > 59 | 0.85 µM | > 42 | 1.19 µM | –
33 | N=C(N)c1ccc(-c2cc(CC(=O)N3CCN(C(c4ccc(F)cc4)c4ccc(F)cc4)CC3)c(-c3ccc(C(=N)N)cc3)o2)cc1 | > 50 µM | > 8 | 6.63 µM | > 30 | 1.7 µM | –
34 | CNC(=O)Cc1cc(-c2ccc(C(=N)N)cc2)oc1-c1ccc(C(=N)N)cc1 | > 50 µM | > 16 | 3.07 µM | > 9 | 5.41 µM | –
35 | CCN(CC)CCNC(=O)Cc1cc(-c2ccc(C(=N)N)cc2)oc1-c1ccc(C(=N)N)cc1 | > 50 µM | – | > 10 µM | – | > 10 µM | –
36 | N=C(N)c1ccc(-c2cc(CC(=O)NCC(c3ccccc3)c3ccccc3)c(-c3ccc(C(=N)N)cc3)o2)cc1 | > 50 µM | > 35 | 1.43 µM | > 36 | 1.39 µM | –
37 | CN1CCN(CCNC(=O)Cc2cc(-c3ccc(C(=N)N)cc3)oc2-c2ccc(C(=N)N)cc2)CC1 | > 50 µM | – | – | – | > 10 µM | –
38 | N=C(N)c1ccc(NC(=NCCc2ccccc2)Nc2ccc(C(=N)N)cc2)cc1 | > 50 µM | – | > 10 µM | – | > 10 µM | –
39 | CCCOCc1c(-c2ccc(C(=N)N)cc2)oc(-c2ccc(C(=N)N)cc2)c1COCCC | > 50 µM | > 128 | 0.31 µM | > 161 | 0.39 µM | –
40 | N=C(N)c1ccc(-c2cc(CC(=O)N3CCOCC3)c(-c3ccc(C(=N)N)cc3)o2)cc1 | > 50 µM | – | > 10 µM | – | > 10 µM | –
41 | CO/N=[14C](/N)c1ccc(-c2ccc(-c3ccc(/[14C](N)=N\OC)cc3)o2)cc1 | – | – | – | – | – | half-life [6]: 0.9 h; Cmax [7]: 26.1 ng/mL; bioavailability [8]: 11%
42 | N=C(N)c1ccc(-c2cc(CC(=O)NCCCO)c(-c3ccc(C(=N)N)cc3)o2)cc1 | > 50 µM | > 3 | 22.2 µM | – | > 10 µM | –
43 | N=C(N)c1ccc(-c2cc(CC(=O)N3CCN(C(c4ccccc4)c4ccccc4)CC3)c(-c3ccc(C(=N)N)cc3)o2)cc1 | > 50 µM | > 10 | 5.33 µM | > 35 | 1.43 µM | –
44 | N=C(N)c1ccc(-c2cc(CC(=O)NCCc3ccccc3)c(-c3ccc(C(=N)N)cc3)o2)cc1 | > 50 µM | > 42 | 1.19 µM | > 42 | 1.18 µM | –
45 | N=C(N)c1ccc(-c2ccc(-c3ccc(C(=N)N)cc3)o2)cc1 [FURAMIDINE] | 178 µM | – | 0.05 µM | – | 0.011 µM | half-life [9]: 107 h; bioavailability [10]: 0.2%; IC50 (Giardia intestinalis): 0.2 µM; IC50 (Leishmania sp.): 2.8 µM; Cmax [11]: 8 nM
46 | CONC(=N)c1ccc(-c2ccc(-c3ccc(C(=N)NOC)cc3)o2)cc1 [PAFURAMIDINE] | – | – | – | – | – | Activity (Plasmodium vivax): >95%; Activity (Plasmodium falciparum [12]): >95%
